Experiments:
[1] = target: IRE1α* RNase (Homo sapiens, UniProt O75460); experiment: fluorescence-quenched XBP1 mini-substrate RNase assay, IRE1α*; type: biochemical; details: read-out: IRE1α RNase IC50, mean ± SEM, n=3
How it was run: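 IRE1α* RNase activity was followed in vitro as the real-time rise in fluorescence on cleavage of a FRET-quenched XBP1 mini-substrate. IC50 was taken from inhibition curves, mean ± SEM, n=3. Selectivity is the IRE1α RNase IC50 divided by the IRE1β RNase IC50, for each inhibitor.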

[2] = target: IRE1β* RNase (Homo sapiens, UniProt Q76MJ5); experiment: fluorescence-quenched XBP1 mini-substrate RNase assay, IRE1β*; type: biochemical
How it was run: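 Recombinant IRE1β* RNase cleaves a FRET-quenched XBP1 mini-substrate, monitored in real time as a fluorescence increase. Activation is tested at a low, mainly monomeric IRE1β* concentration and inhibition at a higher, dimer-containing concentration. Initial cleavage rates are compared with DMSO. IC50 values are mean ± SEM, n=3. Selectivity is the IRE1α* RNase IC50 divided by the IRE1β* RNase IC50.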

Sequence of IRE1β* RNase (Q76MJ5 452-926 limits assumed): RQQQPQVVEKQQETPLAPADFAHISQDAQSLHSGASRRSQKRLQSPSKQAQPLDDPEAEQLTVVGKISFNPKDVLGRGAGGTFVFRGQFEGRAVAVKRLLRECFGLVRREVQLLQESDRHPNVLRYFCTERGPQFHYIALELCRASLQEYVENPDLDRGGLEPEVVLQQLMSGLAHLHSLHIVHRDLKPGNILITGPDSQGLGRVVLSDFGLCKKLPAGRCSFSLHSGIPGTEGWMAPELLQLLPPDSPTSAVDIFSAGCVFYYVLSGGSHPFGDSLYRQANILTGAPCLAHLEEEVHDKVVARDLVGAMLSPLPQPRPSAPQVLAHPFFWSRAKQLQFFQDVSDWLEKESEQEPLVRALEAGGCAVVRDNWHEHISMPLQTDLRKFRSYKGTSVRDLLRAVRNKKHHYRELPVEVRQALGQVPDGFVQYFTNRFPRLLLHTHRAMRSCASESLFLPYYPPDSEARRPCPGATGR
Sequence of IRE1α* RNase (O75460 465-977 limits assumed): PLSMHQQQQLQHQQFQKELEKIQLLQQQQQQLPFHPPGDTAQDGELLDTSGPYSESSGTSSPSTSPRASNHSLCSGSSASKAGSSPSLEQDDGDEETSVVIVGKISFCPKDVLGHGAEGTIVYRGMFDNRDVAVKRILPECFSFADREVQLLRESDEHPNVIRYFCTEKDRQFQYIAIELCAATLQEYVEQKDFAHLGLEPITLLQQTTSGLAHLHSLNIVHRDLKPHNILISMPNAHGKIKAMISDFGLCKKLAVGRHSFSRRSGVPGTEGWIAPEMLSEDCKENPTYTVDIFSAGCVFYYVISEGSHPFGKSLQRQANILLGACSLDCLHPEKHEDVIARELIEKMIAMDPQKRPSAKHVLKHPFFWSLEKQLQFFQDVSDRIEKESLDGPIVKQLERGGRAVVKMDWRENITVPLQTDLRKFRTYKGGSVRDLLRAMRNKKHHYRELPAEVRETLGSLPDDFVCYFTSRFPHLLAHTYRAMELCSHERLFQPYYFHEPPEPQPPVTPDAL

Row | IC50 [1] [nM] | IRE1β RNase Selectivity (Fold) ([2]; IRE1α* RNase IC50 divided by IRE1β* RNase IC50) | IC50 ([2]; read-out: IRE1β RNase IC50, mean ± SEM, n=3, XBP1 mini-substrate) [nM] | rate of XBP1 mini-substrate cleavage relative to the apo form ([2]; Low [IRE1β*] (mainly monomeric), RNase activation) [fold] | SMILES | effect on ability to cleave the XBP1 mini-substrate ([2]; High [IRE1β*] (RNase active dimer))
1 | 5 ± 2.3 | 0.09 | 55 ± 5 | – | Cc1ccc2c(NS(=O)(=O)c3ccccc3Cl)cccc2c1Oc1ncccc1-c1ccnc(N[C@H]2CCCNC2)n1 [compound 1] | almost complete loss in its ability to cleave the XBP1 mini-substrate
2 | – | – | – | 12 | O=C(Nc1c[nH]nc1-c1nc2ccc(CN3CCOCC3)cc2[nH]1)NC1CC1 [AT9283] | –

Reference: article PMC6925334 (ACS chemical biology, 2019)
